Laboratory results as given in ChEMBL document CHEMBL1781963, “Discovery of novel hepatoselective HMG-CoA reductase inhibitors for treating hypercholesterolemia: a bench-to-bedside case study on tissue selective drug distribution” (Bioorg Med Chem Lett, 2011).

How the values were obtained:
[1] = biological target: T1, OATP1B2 (Rattus norvegicus, UniProt Q9QZX8); assay: Drug uptake by rat hepatic OATP1B2 transporters expressed in CHO cells at 1 uM relative to wild type CHO cells; format: ADME, cell-based; conditions: CHO cells expressing rat OATP1B2, read-out: FC
T1 sequence (Q9QZX8 whole entry): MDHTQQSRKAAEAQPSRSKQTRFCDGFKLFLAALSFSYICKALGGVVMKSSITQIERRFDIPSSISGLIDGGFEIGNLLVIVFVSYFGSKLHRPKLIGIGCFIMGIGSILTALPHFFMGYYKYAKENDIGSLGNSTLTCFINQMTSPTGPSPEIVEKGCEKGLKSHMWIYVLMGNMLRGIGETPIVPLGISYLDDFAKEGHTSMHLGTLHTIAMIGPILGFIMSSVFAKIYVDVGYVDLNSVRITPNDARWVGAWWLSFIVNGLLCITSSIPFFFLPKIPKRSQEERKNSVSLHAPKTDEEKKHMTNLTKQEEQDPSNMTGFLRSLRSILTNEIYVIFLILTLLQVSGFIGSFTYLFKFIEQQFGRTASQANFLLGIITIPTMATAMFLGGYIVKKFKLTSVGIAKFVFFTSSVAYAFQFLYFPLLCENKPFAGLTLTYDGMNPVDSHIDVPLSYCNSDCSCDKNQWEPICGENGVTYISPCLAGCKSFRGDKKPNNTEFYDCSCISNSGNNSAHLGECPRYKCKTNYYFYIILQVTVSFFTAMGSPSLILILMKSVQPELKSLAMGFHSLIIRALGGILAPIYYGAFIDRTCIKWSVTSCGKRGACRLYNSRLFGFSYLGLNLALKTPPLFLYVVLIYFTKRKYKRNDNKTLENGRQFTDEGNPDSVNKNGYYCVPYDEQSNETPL
Summary of the method: (§1)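 Individual hepatic OATP transporters were over-expressed in CHO or HEK293 cells: rat rOatp1a1, rOatp1a4 and rOatp1b2, and human hOATP1B1, hOATP1B3 and hOATP2B1. Substrate uptake is expressed as fold difference relative to the wild-type parental line. Rosuvastatin/pravastatin served as positive control and midazolam as negative control in each assay.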

[2] = Fraction unbound in human plasma at 0.5 ug/ml; format: ADME, cell-free
Summary of the method: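 Unbound fraction in rat, dog or human plasma, measured at a drug concentration of 0.5 μg/mL.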

[3] = biological target: T2, OATP1A1 (Rattus norvegicus, UniProt P46720); assay: Drug uptake by rat hepatic OATP1A1 transporters expressed in CHO cells at 1 uM relative to wild type CHO cells; format: ADME, cell-based; conditions: CHO cells expressing rat OATP1A1, read-out: FC; summary of the method: as §1
T2 sequence (P46720 whole entry): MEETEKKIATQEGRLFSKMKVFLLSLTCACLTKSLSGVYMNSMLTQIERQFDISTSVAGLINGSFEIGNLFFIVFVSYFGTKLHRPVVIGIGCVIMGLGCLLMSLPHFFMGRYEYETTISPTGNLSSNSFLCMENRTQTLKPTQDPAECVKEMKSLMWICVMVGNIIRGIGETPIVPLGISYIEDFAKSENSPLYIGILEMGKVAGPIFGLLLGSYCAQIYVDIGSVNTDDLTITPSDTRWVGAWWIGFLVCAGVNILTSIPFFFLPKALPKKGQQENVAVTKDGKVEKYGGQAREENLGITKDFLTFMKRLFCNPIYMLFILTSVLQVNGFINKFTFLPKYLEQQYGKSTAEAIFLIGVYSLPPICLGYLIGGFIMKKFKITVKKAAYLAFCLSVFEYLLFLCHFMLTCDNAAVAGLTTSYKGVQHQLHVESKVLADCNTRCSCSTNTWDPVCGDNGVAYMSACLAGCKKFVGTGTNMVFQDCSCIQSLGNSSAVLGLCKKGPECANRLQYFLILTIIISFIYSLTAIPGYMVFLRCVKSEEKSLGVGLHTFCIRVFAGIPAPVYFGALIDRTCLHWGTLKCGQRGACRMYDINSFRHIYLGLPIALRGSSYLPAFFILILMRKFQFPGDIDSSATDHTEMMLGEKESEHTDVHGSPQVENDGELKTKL

[4] = biological target: T3, OATP1B3 (Homo sapiens, UniProt Q9NPD5); assay: Drug uptake by human hepatic OATP1B3 transporter expressed in HEK293 cells at 10 uM relative to wild-type HEK293 cells; format: ADME, cell-based; conditions: HEK293 cells expressing OATP1B3, read-out: FC; summary of the method: as §1
T3 sequence (Q9NPD5 whole entry): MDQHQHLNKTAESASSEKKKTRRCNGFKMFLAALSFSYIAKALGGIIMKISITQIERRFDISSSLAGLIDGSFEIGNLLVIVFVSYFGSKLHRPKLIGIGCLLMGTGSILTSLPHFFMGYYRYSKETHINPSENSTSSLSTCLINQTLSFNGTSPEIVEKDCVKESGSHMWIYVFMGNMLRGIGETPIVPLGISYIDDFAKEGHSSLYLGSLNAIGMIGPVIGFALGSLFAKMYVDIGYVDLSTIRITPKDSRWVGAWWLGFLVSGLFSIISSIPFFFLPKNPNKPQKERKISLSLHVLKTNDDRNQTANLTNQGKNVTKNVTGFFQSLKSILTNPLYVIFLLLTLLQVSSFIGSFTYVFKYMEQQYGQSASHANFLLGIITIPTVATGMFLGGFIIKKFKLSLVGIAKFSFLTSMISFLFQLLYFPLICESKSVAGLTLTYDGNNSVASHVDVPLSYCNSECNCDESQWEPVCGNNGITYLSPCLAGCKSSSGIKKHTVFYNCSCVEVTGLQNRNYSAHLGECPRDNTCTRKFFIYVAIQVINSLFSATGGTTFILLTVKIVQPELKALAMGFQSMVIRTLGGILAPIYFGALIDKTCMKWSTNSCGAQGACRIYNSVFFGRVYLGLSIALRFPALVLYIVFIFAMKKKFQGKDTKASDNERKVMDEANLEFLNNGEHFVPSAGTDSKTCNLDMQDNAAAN

[5] = test system: Syrian golden hamster; assay: Inhibition of cholesterol synthesis in golden syrian hamster assessed as reduction of [14C]-cholesterol level at 10 mg/kg, po followed by 2 hrs after treated with 80 uCi, ip of [14C]-sodium acetate measured after 4 hrs by liquid scintillation counting relative to control; format: functional; conditions: Mesocricetus auratus
Summary of the method: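 Hamsters dosed po at 10 mg/kg at t = 0 h. Intraperitoneal 14C sodium acetate at t = 2 h, blood drawn at t = 4 h for 14C cholesterol. Percent inhibition vs untreated controls, n = 8/group.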

| SMILES | uptake ratio at 1 µM [1] | fraction unbound at 0.5 ug/ml [2] | uptake ratio at 1 µM [3] | uptake ratio at 10 µM [4] | inhibition in vivo at 10 mg/kg [5] [%] |
| --- | --- | --- | --- | --- | --- |
| O=C([O-])C[C@H](O)C[C@H](O)CCn1c(-c2ccc(F)cc2)nc(C(=O)NCc2cccc(F)c2)c1C1CC1.[Na+] | 1.8 | 0.29 | 5.8 | 36.4 | -68 |
| Cc1ccc(CNC(=O)c2nn(-c3ccc(F)cc3)c(CC[C@@H](O)C[C@@H](O)CC(=O)O)c2C(C)C)cc1 | 2.9 | 0.051 | 3.6 | 5 | -74 |
| Cc1ncc2n1-c1ccc(Cl)cc1C(c1ccccc1F)=NC2 [MIDAZOLAM] | 1.1 | – | 1.6 | 1.1 | – |
| CC[C@H](C)C(=O)O[C@H]1C[C@H](O)C=C2C=C[C@H](C)[C@H](CC[C@@H](O)C[C@@H](O)CC(=O)O)[C@H]21 [PRAVASTATIN] | 3.6 | – | 2.4 | 32.8 | – |
| CC(C)c1nc(N(C)S(C)(=O)=O)nc(-c2ccc(F)cc2)c1/C=C/[C@@H](O)C[C@@H](O)CC(=O)O [ROSUVASTATIN] | – | 0.17 | 8.2 | 11.1 | -76 |
